Screens deposited in PubChem BioAssay by Johns Hopkins Ion Channel Center.
KCNQ1 pot: potentiators or activators of KCNQ1 channel, primary screen, cell-based, thallium flux, high-throughput | CHO-K1 KCNQ1, thallium flux FluxOR fluorescence; hits give high values | B-score at 10 µM | 310,000 compounds, 0.35% hits;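 active means fluorescence ratio B-score, a plate-corrected score, at least three library SD, with initial intensity B-score within 5 SD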
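Schedule – 37 °C overnight plating, 90-min dark dye load, 20-min compound pretreatment · System – stable KCNQ1 CHO-K1 line · Probe or stimulus – thallium- and potassium-containing depolarizing buffer · Measured by – kinetic FluxOR fluorescence, 10 s baseline plus 110 s post-stimulus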
Kir21 block: inhibitors of mouse Kir2.1 inward-rectifier potassium channel; HEK293-Kir2.1, FluxOR thallium flux fluorescence; hits give low values; Inward rectifier potassium channel 2 (Mus musculus), P35561; B-score at 10 µM; 310,000 compounds, 0.85% hits; AID 1672, 2009;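 active means fluorescence ratio B-score at or below minus 3 SD of library scores, with starting-brightness B-score within 2 SD, cut at about -4.2 in these data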;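 further: channel flux triggered by added potassium and thallium sulfate stimulus; B-score of peak minus minimum fluorescence over baseline after thallium stimulus; more negative B-score means stronger Kir2.1 block with less thallium influx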
KCNK9 inh: KCNK9 potassium channel inhibitors, primary screen, HEK293 cells, thallium flux; Potassium channel subfamily K member 9 (Homo sapiens), Q9NPC2; FluxOR thallium flux fluorescence; hits give low values; B-score at 10 µM; 310,000 compounds, 1.2% hits;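 active means ratio B-score over 3 SD below the library mean, with starting fluorescence within 5 SD of its mean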;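 further: negative B-score means less thallium flux so channel inhibition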
hERG rescue: hERG rescue from dofetilide block, primary screen, cell-based, CHO-hERG, FluxOR thallium flux, dofetilide IC70 | AID 1511, 2009 | 310,000 compounds, 0.51% hits | dofetilide IC70 present | activation (rescue from dofetilide block), less the hit threshold, % at 10 µM | Voltage-gated inwardly rectifying potassium channel KCNH2 (Homo sapiens), Q12809;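 active means activation above the mean of controls blocked by dofetilide plus 5 SD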;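 further: thallium influx through hERG after potassium depolarization seen as dye fluorescence rise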
Target sequence (Q12809 whole entry, looked up): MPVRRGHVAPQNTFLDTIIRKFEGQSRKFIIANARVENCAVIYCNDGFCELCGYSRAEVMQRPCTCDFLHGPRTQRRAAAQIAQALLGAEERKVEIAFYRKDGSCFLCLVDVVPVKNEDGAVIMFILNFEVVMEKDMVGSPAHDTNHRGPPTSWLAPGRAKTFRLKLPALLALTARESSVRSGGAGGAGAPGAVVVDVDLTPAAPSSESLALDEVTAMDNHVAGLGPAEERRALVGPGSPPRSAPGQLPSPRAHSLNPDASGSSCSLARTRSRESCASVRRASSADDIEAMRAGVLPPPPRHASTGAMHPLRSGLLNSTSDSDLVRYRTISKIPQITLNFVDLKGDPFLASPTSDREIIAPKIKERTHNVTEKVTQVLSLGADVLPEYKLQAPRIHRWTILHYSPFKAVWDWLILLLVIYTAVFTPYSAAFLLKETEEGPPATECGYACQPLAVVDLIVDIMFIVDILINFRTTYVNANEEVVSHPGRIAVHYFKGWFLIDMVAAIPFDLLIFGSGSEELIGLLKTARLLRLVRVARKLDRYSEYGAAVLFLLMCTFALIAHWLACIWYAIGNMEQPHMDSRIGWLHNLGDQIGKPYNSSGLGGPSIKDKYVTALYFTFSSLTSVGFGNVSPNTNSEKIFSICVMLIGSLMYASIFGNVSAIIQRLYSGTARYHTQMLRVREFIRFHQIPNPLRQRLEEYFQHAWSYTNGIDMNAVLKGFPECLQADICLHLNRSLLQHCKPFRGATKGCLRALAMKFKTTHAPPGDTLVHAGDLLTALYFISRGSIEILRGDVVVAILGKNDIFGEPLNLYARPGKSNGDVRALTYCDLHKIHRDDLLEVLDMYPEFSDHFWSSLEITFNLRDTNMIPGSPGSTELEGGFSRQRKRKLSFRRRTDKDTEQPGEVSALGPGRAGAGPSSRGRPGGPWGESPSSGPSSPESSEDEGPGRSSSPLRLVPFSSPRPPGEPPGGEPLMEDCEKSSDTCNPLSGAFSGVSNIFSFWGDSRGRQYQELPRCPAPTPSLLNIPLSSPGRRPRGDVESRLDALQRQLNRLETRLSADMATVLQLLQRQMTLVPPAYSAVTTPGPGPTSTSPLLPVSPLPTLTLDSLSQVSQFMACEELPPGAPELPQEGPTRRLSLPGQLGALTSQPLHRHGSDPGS
KCNK3 block: human KCNK3 channel inhibitors, primary screen, CHO cells, FluxOR thallium flux, B-score. Potassium channel subfamily K member 3 (Homo sapiens), O14649. FluxOR fluorescence; hits give low values. B-score at 10 µM. 340,000 compounds, 0.84% hits;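 active means B-score under library mean minus 4 SD, starting fluorescence ratio at most library mean plus 5 SD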;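 further: more negative B-score means stronger inhibition of thallium flux through KCNK3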
KCNQ1 inh: inhibitors of human KCNQ1 channel, primary screen, cell-based, thallium flux, high-throughput; AID 2642, 2010; 310,000 compounds, 1.3% hits; B-score at 10 µM; Potassium voltage-gated channel subfamily KQT member 1 (Homo sapiens), P51787; CHO-K1 KCNQ1, FluxOR thallium flux fluorescence; hits give high values;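 active means compounds whose thallium flux B-score, printed positive for inhibition, exceeds three library SD while starting fluorescence stays within three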;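 further: channel opened by potassium depolarization with thallium stimulus after 20 min compound exposure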
* marks the source's active call; other numbers are inactive results; i = inactive; / = no result shown. A selection: hits, their analogues and other compounds. The true share with any hit is near 3.7%.

SMILES	KCNQ1 pot	Kir21 block	KCNK9 inh	hERG rescue	KCNK3 block	KCNQ1 inh
COc1ccccc1C(=O)NCCC(=O)NC1CCC(C)CC1 (stereo unspecified)	/	/	/	/	i	/
CCOC(=O)c1c(N2C(=O)Nc3ccccc3N2O)n[nH]c1-c1cccc(Cl)c1	36*	0.11	i	11*	i	i
COC(=O)C1=C(C(=O)OC)[C@@H]2Nc3ccccc3[C@@]23C[C@@H](C(=O)OC)N(C(=O)NC2CCCCC2)C3=N1	i	-1.1	i	-12	/	i
O=C(O)c1ccc2c(c1)C(=O)N(c1cc([N+](=O)[O-])ccn1)C2=O	i	0.09	i	5.2*	i	i
Cc1ccc2c(c1)N(C(=O)CCC(=O)NCC(C)c1ccccc1)CC(C)O2 (stereo unspecified)	i	-0.82	i	-13	i	i
CCN(CC)S(=O)(=O)c1ccc(N2CCN(C)CC2)c(NC(=O)Nc2ccc(C)cc2)c1	i	-0.83	i	-7	i	i
COc1ccc(NC2CCCN(C(=O)CCCn3cncn3)C2)cc1OC (stereo unspecified)	i	1.9	i	-4	i	i
O=C(NC1CCCCC1)N1CCC(n2cnc3ccccc32)CC1	i	0.64	i	6.2*	i	i
COc1ccccc1/C=N/N1C(=O)c2cccc3cccc(c23)C1=O	i	1.2	i	7.2*	i	i
CCOC(=O)CN1C(=O)N[C@@H](c2ccccc2)C(C(=O)OC)=C1C	/	/	/	/	i	/
CCCCn1c(-c2ccccc2C)nc2cc3[nH]c(=O)c(C(C)C)nc3cc21	i	-0.94	-8.1*	-18	i	i
N#Cc1ccccc1NS(=O)(=O)c1cc2c3c(c1)CCC(=O)N3CCC2	8*	1.1	i	-7	i	i
CCOc1cc(CNCC(C)C)cc(Cl)c1OCc1ccccc1	i	-14*	i	-34	i	i
C=CCn1c(Br)nc2c1c(=O)[nH]c(=O)n2C	i	-0.54	i	5.5*	i	i
Cc1ccc2[nH]c(=O)c(CN(CCCN(C)C)C(=S)NCCc3ccccc3)cc2c1	10*	-3.3	i	-9	i	i
O=C(NC1CCOCC1)C1CCC(=O)N(Cc2ccc(Cl)cc2)C1 (stereo unspecified)	i	1	i	-9	i	i
Cc1cc(-n2cnnn2)ccc1C(C)C	i	-1	i	-5	i	i
Cc1cccc(C)c1NC(=O)CSc1nnc(-c2cnccn2)n1C	i	0.01	i	-3	i	i
COc1ccc2c(c1)-c1nc(/N=C/c3ccc(O)cc3)sc1CC2	/	/	/	/	i	/
COc1cccc(OC)c1NC(=O)C1CCCN1C(=O)Nc1ccccc1F (stereo unspecified)	i	1.1	i	-7	i	i
COc1ccc([N+](=O)[O-])c(S(=O)(=O)c2ccc(Cl)cc2)n1	i	-4.6*	i	-8	i	i
N=c1c2c(ncn1CCCO)Oc1ccc3ccccc3c1C2c1ccccc1 (stereo unspecified)	i	-4.2*	i	-11	i	i
CC1CCCC(n2c(=S)[nH]c3ccccc3c2=O)C1C (stereo unspecified)	41*	1.1	i	0	i	i
O=C(O)c1ccn(CSc2cc(Cl)ccc2Cl)n1	/	/	/	/	i	/
CCCCNCCOc1ccccc1-c1ccccc1	i	-4.4*	i	-13	i	i
SMILES	KCNQ1 pot	Kir21 block	KCNK9 inh	hERG rescue	KCNK3 block	KCNQ1 inh
CCN1CCN(Cc2ccc(NC(=O)c3cc(NC(=O)c4cc5cccc(OC)c5o4)cc(OC)c3)cc2C(F)(F)F)CC1	i	0	i	-33	i	i
CC(C)CC(=O)Nc1ccc(C(=O)NNC(=S)NC(=O)C2CCCCC2)cc1	i	-1.1	i	-4	i	7*
CCCN(CCC)C1=N/C(=C\c2ccco2)C(=O)N1c1ccccc1	i	-2.1	-7.7*	-5	i	i
Cc1ccc(-c2csc3ncnc(NS(=O)(=O)c4ccc(Cl)cc4)c23)cc1	i	0.95	i	-4	i	i
O=S(=O)(NCCSCc1c(Cl)cccc1Cl)c1ccc2c(c1)OCCO2	i	-1.6	i	-14	i	i
COC(=O)c1sc(NC(=S)NC(=O)c2ccccc2C)nc1C	42*	0.41	i	25*	i	i
CC(Nc1cc(N2CCNCC2)ccc1[N+](=O)[O-])c1ccccc1 (stereo unspecified)	i	-7.5*	i	-9	i	i
COc1ccccc1N(CC(=O)NCCSCc1ccc(C)cc1)S(=O)(=O)c1ccccc1	i	0.04	i	-18	i	10*
CCOC(=O)C1=C(C)OC(N)=C(C#N)C1c1cccs1 (stereo unspecified)	i	-2.5	i	-6	i	i
COCCOC(=O)c1c(C)oc2ccc(OCC=C(C)C)cc12	i	0.31	i	-1	-9.1*	i
CCCCNC(=O)CCCCCNS(=O)(=O)c1ccc(Br)cc1	i	-1.1	i	-19	i	i
CC(OC(=O)/C=C/c1ccccc1)C(=O)Nc1cccc(C#N)c1 (stereo unspecified)	i	-0.59	i	-12	i	i
O=C(C(Cl)c1ccccc1)N1CCOCC1 (stereo unspecified)	i	-1.2	i	-5	i	i
O=P(c1ccccc1)(c1ccccc1)N(c1ccccc1)c1ccccc1	i	0	i	-4	i	7*
CC(=O)Cc1nsc(NC(=O)c2cccs2)n1	i	-0.05	i	12*	i	i
CCOc1ccc(OCCC(=O)OCC(=O)NC2CCCC2)cc1	/	/	/	/	i	/
CC(=O)Oc1c(C)c(C)c2c(c1C)CC[C@@](C)(CCC[C@H](C)CCC[C@H](C)CCCC(C)C)O2	/	/	/	/	i	/
COc1ccc(Br)cc1C(=O)NC(=S)Nc1c(C)n(C)n(-c2ccccc2)c1=O	i	0.84	i	4.8*	i	i
COc1ccc(NS(=O)(=O)c2ccc3c(c2)NC(=O)C(C)S3)cc1 (stereo unspecified)	i	-0.73	i	-9	i	i
CN1CCN(NC(=O)Nc2cccc(F)c2)CC1	i	-0.61	i	-7	i	8*
Cc1cc(Nc2ccccc2)nn1C(=O)c1ccc(Cl)cc1	i	-0.63	-7.7*	-5	i	i
